In ChEMBL document CHEMBL1129664, “Neuroactive polyamine wasp toxins: nuclear magnetic resonance spectroscopic analysis of the protolytic properties of philanthotoxin-343” (J Med Chem, 1996):

How the values were obtained:
[1] = Macroscopic pKa value at 27 C, ionic strength 0.1 M; format: physicochemical
[2] = Macroscopic pKa value at 25 C, ionic strength 1 M; format: physicochemical
Summary of the method: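 13C and 1H NMR titration in D2O, following chemical shifts against pD at 25 °C, ionic strength 1 M, with a 22 mM solution for the shift data. Carbons of the polyamine chain were assigned from shift data and total ionization shifts. Proton shifts were too small for quantitative analysis, so 1H titration curves were used only qualitatively.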

[3] = Macroscopic pKa value at 25 C, ionic strength 0.1 M; format: physicochemical
[4] = physchem

pKa ([1]; read-out: pK1) | pKa ([1]; read-out: pK2) | pKa ([1]; read-out: pK3) | pKa ([1]; read-out: pK4) | pKa ([2]; read-out: pK1) | pKa ([2]; read-out: pK2) | pKa ([2]; read-out: pK3) | pKa ([3]; read-out: pK1) | pKa ([3]; read-out: pK2) | pKa ([3]; read-out: pK3) | pKa [4] | Compound | pKa ([2]; read-out: pK4)
7.59 | 9.24 | 10.5 | 11.1 | – | – | – | – | – | – | – | NCCCCNCCCNCCCN | –
– | – | – | – | 8.93 | 10.3 | 10.9 | 8.15 | 9.74 | 10.2 | – | NCCCCNCCCN [SPERMIDINE] | –
– | – | – | – | 8.69 | 9.31 | 10.7 | 7.91 | 8.68 | 10.2 | 10.6 | NCCCNCCCCNCCCN [SPERMINE] | 10.8
7.36 | 8.81 | 10.1 | 10.8 | – | – | – | – | – | – | – | NCCCNCCCNCCCN [THERMINE] | –

Compound | pKa ([1]; read-out: pK1) | pKa ([1]; read-out: pK2) | pKa ([1]; read-out: pK3) | pKa ([1]; read-out: pK4) | pKa ([2]; read-out: pK1) | pKa ([2]; read-out: pK2) | pKa ([2]; read-out: pK3) | pKa ([3]; read-out: pK1) | pKa ([3]; read-out: pK2) | pKa ([3]; read-out: pK3) | pKa [4] | pKa ([2]; read-out: pK4)
CCCC(=O)NC(Cc1ccc(O)cc1)C(=O)NCCCNCCCCNCCCN (stereo unspecified) | – | – | – | – | 8.5 | 9.5 | 10.4 | – | – | – | – | 11.4
